Data set [1] can be described thus: Quantitative photolysis, quantum yields for disappearance. The class given is physicochemical. The note with it: for φdis (1-octanol): solvent 1-octanol. In outline: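 Test compound (1–9 mM) with caffeine or 4-acetamidophenol internal standard was dissolved in water, buffer, salt solution or solvent in quartz tubes. Samples were irradiated in a Rayonet reactor with two 3000 Å lamps, or at 350 nm for the TRIS pH 9.0/LiClO4 case. Aliquots taken every 30 s up to 5 min (<20% conversion) went to LC/UV or LC/MS/MS. Photon flux came from ferrioxalate actinometry. At least three independent runs were done.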

Data set [2] is described as follows: Picosecond pump-probe transient absorption, singlet and triplet lifetimes. The class given is physicochemical. The note with it: for kpF rate constant for the photo-Favorskii process: calculated as φdis/3τ. In outline: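 Transient absorption used the femtosecond pump–supercontinuum probe method. Pump pulses were 266 nm, 1 μJ, <100 fs. The supercontinuum probe spanned 270–690 nm, with both beams focused to 0.2 mm on sample flowing through a 0.4 mm cell. Detection was by photodiode array. Spectra were corrected for chirp and solvent contribution. kpF was taken as φdis/3τ.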

Data set [3] can be described thus: Stern-Volmer quenching with potassium sorbate. The note with it: H2O. The class given is physicochemical. In outline: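 pHP-GABA solutions (0.001–0.01 M) were diluted with potassium sorbate (0–0.1 M) in water. They were photolyzed under the quantum-yield conditions, and GABA-release quantum efficiencies were measured. KSV was the slope of φ0/φ versus [Q]. Triplet lifetime was derived assuming kq equals the diffusion rate, 7.2 × 10^9 […].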

Data set [4] can be described thus: Nanosecond flash photolysis, decay of the 340-nm transient. The note with it: water containing ca. 10 % ACN. The class given is physicochemical.
Data set [5] in a line: Effect of H2O on the rate of disappearance of the 390-400 nm band. The settings on record: CH3CN cosolvent. The class given is physicochemical.
The conditions of data set [6]: wholly aqueous solution; cited from earlier work.
For data set [7] the following is noted: cited from earlier work.

Read-outs that look alike come from different tables or passages of the source.

Consider `NCCCC(=O)OCC(=O)c1ccc(O)c(OC(F)(F)F)c1` [compound 2, CF3O-pHP GABA], for which the “quantum yield in 10% H2O:CH3CN” value in data set [1] (10% (v:v) H2O:CH3CN) is 0.12. Further, in data set [1] (dry CH3CN), the “quantum yield in dry CH3CN” value came to 0.03. The “φdis (1-octanol)” value in data set [1] worked out at 0.14. The “release of the amino acid upon irradiation” value in data set [1] (λ > 300 nm, aqueous media, ambient conditions) was “quantitatively released”. The compound further showed a 3τ triplet lifetime in data set [2] (10% CH3CN/H2O, pump-probe) of 0.71 ns. For the same compound, in data set [2] (H2O), the 3τ triplet lifetime turned out to be 0.46 ns and the “kpF rate constant for the photo-Favorskii process” value was 1.98 10^8 s^−1. Also, in data set [3], the “KSV Stern-Volmer constant” value turned out to be 20 M⁻¹. In data set [4], the “kdec decay rate constant of the 340-nm transient” value is roughly 6.5e+06 s⁻¹.

Take `CCOP(=O)(OCC)OCC(=O)c1ccc(O)cc1` [pHP diethyl phosphate]: the 3kdis is 3.30 × 10^9 S^−1 in data set [5] (74.53 mol % H2O); 9.95 × 10^9 S^−1 in data set [5] (95.14 mol % H2O); 1.6 × 10^10 S^−1 in data set [5] (100.00 mol % H2O); 2.62 × 10^5 S^−1 in data set [7] (0.00 mol % H2O, CH3CN, ref B. Hellrung, J. Wirz unpublished); 2.72 × 10^6 S^−1 in data set [7] (5.04 mol % H2O, CH3CN cosolvent, ref B. Hellrung, J. Wirz unpublished); 6.56 × 10^6 S^−1 in data set [7] (7.51 mol % H2O, CH3CN cosolvent, ref B. Hellrung, J. Wirz unpublished). The 3kdis in data set [7] (10.00 mol % H2O, CH3CN cosolvent, ref B. Hellrung, J. Wirz unpublished) was 1.15 × 10^7 S^−1; in data set [7] (15.03 mol % H2O, CH3CN cosolvent, ref B. Hellrung, J. Wirz unpublished) it was 3.84 × 10^7 S^−1; in data set [7] (24.54 mol % H2O, CH3CN cosolvent, ref Phillips 14), 1.11 × 10^8 S^−1; in data set [7] (34.05 mol % H2O, CH3CN cosolvent, ref Phillips 14), 4.17 × 10^8 S^−1; in data set [7] (49.38 mol % H2O, CH3CN cosolvent, ref Phillips 14) it was 7.81 × 10^8 S^−1; in data set [7] (55.64 mol % H2O, CH3CN cosolvent, ref Phillips 14), 1.25 × 10^9 S^−1. The 3kdis is reported as 1.89 × 10^9 S^−1 in data set [7] (66.11 mol % H2O, CH3CN cosolvent, ref Phillips 14) and 3.45 × 10^9 S^−1 in data set [7] (89.77 mol % H2O, CH3CN cosolvent, ref Phillips 14). Moreover, the 3τ triplet lifetime in data set [6] is reported as 60 ps.

Consider `NCCCC(=O)OCC(=O)c1ccc(O)cc1` [compound 1, pHP GABA], for which, in data set [1], the “φdis (1-octanol)” value is reported as 0.12. Besides, in data set [2] (H2O), the 1τ singlet lifetime is on record as 2.3 ps, the 3τ triplet lifetime is listed as 0.34 ns and the “kpF rate constant for the photo-Favorskii process” value is 6.00 10^8 s^−1.

These data come from publication PMC3422889 (The Journal of organic chemistry, 2009).
